In brackets after ≈: the same amount, converted by molar mass. Activity calls are given as the source filed them.

Assay [1] deals with Rhodotorula glutinis. Briefly: Antifungal activity against Rhodotorula glutinis NCIM 3168 assessed as zone of inhibition at 80 ug/well incubated for 48 to 72 hrs by agar well diffusion method. The format is functional. Conditions: for zone of inhibition at 80 µg/disc: read-out: IZ. The essentials: (§1)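 Fungi kept on potato dextrose agar slants and grown in potato dextrose broth. 500 microlitres of 48-72 h spore suspension swabbed onto Mueller Hinton agar. Compounds in DMSO loaded into 5 mm wells, with a DMSO vehicle plate and fluconazole/ravuconazole positive-control plate. Incubated 48-72 h at 30 C. Clear zone measured in mm, mean of five replicates.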
In general terms: Agar diffusion results depend on both activity and mobility in agar.

For another assay, the system named is Escherichia coli. Kind of assay: Antibacterial activity against Escherichia coli NCIM 2574 assessed as zone of inhibition at 80 ug/well incubated for 24 to 48 hrs by agar well diffusion method. Type of assay: functional. Conditions: for zone of inhibition at 80 µg/disc: read-out: IZ. Summed up:
(§2)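 Strains from NCIM kept on nutrient agar slants at 4 C and grown overnight at 37 C in nutrient broth. 500 microlitres of 24-48 h culture swabbed onto nutrient agar. Compounds in DMSO loaded into 5 mm wells, with a DMSO vehicle plate and streptomycin reference. Incubated 24-48 h at 37 C. Zone of inhibition measured in mm and averaged over 4 replicates.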

In assay [2] the test system is Candida albicans. Briefly: Antifungal activity against Candida albicans NCIM 3100 assessed as zone of inhibition at 80 ug/well incubated for 48 to 72 hrs by agar well diffusion method. Conditions: read-out: IZ. The format is functional. The essentials: as §1
In assay [3] the test system is Staphylococcus epidermidis. Briefly: Antibacterial activity against Staphylococcus albus NCIM 2178 assessed as zone of inhibition at 80 ug/well incubated for 24 to 48 hrs by agar well diffusion method. The conditions noted are these: for zone of inhibition at 80 µg/disc: read-out: IZ. Type of assay: functional. Summed up: as §2
The test system of assay [4] is Aspergillus niger. Kind of assay: Antifungal activity against Aspergillus niger NCIM 504 assessed as zone of inhibition at 80 ug/well incubated for 48 to 72 hrs by agar well diffusion method. Conditions: for zone of inhibition at 80 µg/disc: read-out: IZ. Type of assay: functional. The essentials: as §1
The next assay relates to Proteus mirabilis. Kind of assay: Antibacterial activity against Proteus mirabilis NCIM 2388 assessed as zone of inhibition at 80 ug/well incubated for 24 to 48 hrs by agar well diffusion method. The format is functional. Summed up: as §2
The subject of assay [5] is Candida albicans. Briefly: Antifungal activity against Candida albicans NCIM 3100 assessed as inhibition of fungal growth incubated for 48 to 72 hrs by broth microdilution susceptibility method. Type of assay: functional. Summed up:
(§3)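 Tube micro-dilution in Sabouraud liquid medium. Stocks were made in DMSO and serially diluted twofold in broth to final […]. Tubes inoculated with organisms grown in potato dextrose broth and held 48-72 h at 30 C. MIC is the lowest concentration with no growth. DMSO and uninoculated-media controls were included, in triplicate.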
(In general: In broth dilution the organism is exposed to a series of concentrations in liquid medium.)

Assay [6] concerns Aspergillus niger. Kind of assay: Antifungal activity against Aspergillus niger NCIM 504 assessed as inhibition of fungal growth incubated for 48 to 72 hrs by broth microdilution susceptibility method. Type of assay: functional. The essentials: as §3
The test system of assay [7] is Rhodotorula glutinis. Kind of assay: Antifungal activity against Rhodotorula glutinis NCIM 3168 assessed as inhibition of fungal growth incubated for 48 to 72 hrs by broth microdilution susceptibility method. The format is functional. The essentials:
as §3

The subject of assay [8] is Aspergillus niger. Kind of assay: Inhibition of CYP51 in Aspergillus niger NCIM 504 cells assessed as decrease in ergosterol biosynthesis at 31.5 ug/ml incubated for 72 hrs by spectrophotometric analysis. The essentials: (§4)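 A. niger inoculated into potato dextrose broth with compound, untreated control, shaken 72 h at 37 C. Cells centrifuged, washed and pellet wet weight taken. Saponified in 25% alcoholic KOH 1 h at 85 C, then sterols extracted into n-heptane. Extract diluted fivefold in ethanol and scanned at 240-300 nm. Ergosterol computed as % of wet weight from A281.5 and A230, in duplicate.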

For assay [9], the system named is Aspergillus niger. Briefly: Inhibition of CYP51 in Aspergillus niger NCIM 504 cells assessed as ergosterol synthesis measured per gram wet weight at 31.5 ug/ml incubated for 72 hrs by spectrophotometric analysis (reference value: 0.0000290836%). More on the design: scale not given: the % may be the effect or the level left. The essentials:
as §4

For `Cc1ccc(Cn2cc(-c3cn(-c4ccccc4)nc3-c3sc(-c4ccc(C)cc4)nc3C)nn2)cc1`, the zone of inhibition at 80 µg/disc with Rhodotorula glutinis [1] worked out at 22.3 mm; in the assay on Escherichia coli, 10.2 mm; in the assay on Candida albicans [2], 13 mm; in assay [3], 14.4 mm. Besides, the “inhibition zone (IZ)” value in the assay on Aspergillus niger [4] and in the assay with Proteus mirabilis was “inactive” in each case. In addition, the MIC with Candida albicans [5] came to 62.5 µg/mL (≈ 124 µM); with Aspergillus niger [6], 31.2 µg/mL (≈ 62.2 µM); in the assay with Rhodotorula glutinis [7] it was 125 µg/mL (≈ 249 µM). In the assay on Aspergillus niger [8], the inhibition result is “Active”. Further, the Activity in the assay with Aspergillus niger [9] worked out at 0%.

Regarding `Cc1ccc(Cn2cc(-c3cn(-c4ccccc4)nc3-c3sc(-c4ccc(F)cc4)nc3C)nn2)cc1`, the zone of inhibition at 80 µg/disc is 16.2 mm in the assay on Rhodotorula glutinis [1]; 9.6 mm in the assay on Escherichia coli; 12.2 mm in the assay on Candida albicans [2]; 13.7 mm in assay [3]; 13 mm in the assay with Aspergillus niger [4]. Moreover, in the assay on Proteus mirabilis, the “inhibition zone (IZ)” value was “inactive”. Moreover, the MIC entry in the assay with Candida albicans [5] was “inactive”. Further, the MIC in the assay on Aspergillus niger [6] worked out at 31.2 µg/mL (≈ 61.7 µM); in the assay with Rhodotorula glutinis [7], 62.5 µg/mL (≈ 123 µM). For the same compound, in the assay on Aspergillus niger [8], the inhibition entry is “Active”. Also, in the assay on Aspergillus niger [9], the Activity is 0%.

In the case of `Cc1nc(-c2ccc(F)cc2)sc1-c1nn(-c2ccccc2)cc1-c1cn(Cc2ccccc2)nn1`, the zone of inhibition at 80 µg/disc in the assay with Rhodotorula glutinis [1] was 16 mm; in the assay with Escherichia coli, 11.8 mm; in the assay with Candida albicans [2] it was 16.2 mm; in assay [3], 12.2 mm; in the assay with Aspergillus niger [4], 15.8 mm. In addition, the “inhibition zone (IZ)” value in the assay with Proteus mirabilis was “inactive”. For the same compound, the MIC in the assay with Candida albicans [5] was determined as 125 µg/mL (≈ 254 µM); with Aspergillus niger [6], 31.2 µg/mL (≈ 63.4 µM); with Rhodotorula glutinis [7], 62.5 µg/mL (≈ 127 µM). In addition, the inhibition result with Aspergillus niger [8] was “Active”. Further, the Activity with Aspergillus niger [9] is 0%.

Turning to `Cc1nc(-c2ccc(F)cc2)sc1-c1nn(-c2ccccc2)cc1-c1cn(Cc2ccc(F)cc2)nn1`, the zone of inhibition at 80 µg/disc with Rhodotorula glutinis [1] came out at 13.3 mm; in the assay on Escherichia coli, 12.2 mm; in the assay on Candida albicans [2], 12.8 mm; in [3] it was 11.8 mm; in the assay with Aspergillus niger [4], 11 mm. Also, the “inhibition zone (IZ)” value in the assay on Proteus mirabilis was “inactive”. Further, the MIC in the assay with Candida albicans [5] was found to be 125 µg/mL (≈ 245 µM); in the assay on Aspergillus niger [6], 31.2 µg/mL (≈ 61.2 µM); with Rhodotorula glutinis [7] it was 62.5 µg/mL (≈ 122 µM). The inhibition entry with Aspergillus niger [8] is “Active”. The Activity in the assay with Aspergillus niger [9] is 0%.

As for `Cc1nc(-c2ccccc2)sc1-c1nn(-c2ccccc2)cc1-c1cn(Cc2ccc(Br)cc2)nn1`, the zone of inhibition at 80 µg/disc with Rhodotorula glutinis [1] was determined as 17.5 mm; in the assay with Escherichia coli it was 12 mm; in the assay on Candida albicans [2], 16.4 mm; in [3], 13 mm; with Aspergillus niger [4], 14 mm. For the same compound, in the assay on Proteus mirabilis, the “inhibition zone (IZ)” value is “inactive”. In addition, the MIC was 125 µg/mL (≈ 226 µM) with Candida albicans [5], 62.5 µg/mL (≈ 113 µM) in the assay on Aspergillus niger [6] and 62.5 µg/mL (≈ 113 µM) in the assay with Rhodotorula glutinis [7].

For `Cc1nc(-c2ccc(Br)cc2)sc1-c1nn(-c2ccccc2)cc1-c1cn(Cc2ccc(Br)cc2)nn1`, the “inhibition zone (IZ)” value (in the assay on Rhodotorula glutinis [1]; in the assay on Escherichia coli; in assay [3]; in the assay with Aspergillus niger [4]; in the assay on Proteus mirabilis) was “inactive” in each case. The zone of inhibition at 80 µg/disc in the assay with Candida albicans [2] came to 15 mm. Further, the MIC result with Candida albicans [5], in the assay with Aspergillus niger [6] and with Rhodotorula glutinis [7] was “inactive” in each case.

Regarding `Cc1nc(-c2ccccc2)sc1-c1nn(-c2ccccc2)cc1-c1cn(Cc2ccc(Cl)cc2)nn1`, the zone of inhibition at 80 µg/disc in the assay with Rhodotorula glutinis [1] came out at 19 mm; in the assay on Escherichia coli, 13.2 mm; with Candida albicans [2], 11.5 mm; in [3], 12.2 mm; in the assay with Aspergillus niger [4] it was 13.6 mm. The “inhibition zone (IZ)” value in the assay on Proteus mirabilis is “inactive”. For the same compound, in the assay on Candida albicans [5], the MIC entry is “inactive”. Also, the MIC in the assay with Aspergillus niger [6] is 31.2 µg/mL (≈ 61.4 µM); in the assay with Rhodotorula glutinis [7] it was 62.5 µg/mL (≈ 123 µM).

`Cc1nc(-c2ccc(Br)cc2)sc1-c1nn(-c2ccccc2)cc1-c1cn(Cc2ccc(Cl)cc2)nn1`: the zone of inhibition at 80 µg/disc in the assay with Rhodotorula glutinis [1] came out at 14.8 mm; with Escherichia coli, 11 mm; in the assay with Candida albicans [2], 14.8 mm; in the assay on Aspergillus niger [4], 13.5 mm. The “inhibition zone (IZ)” value (in assay [3]; in the assay with Proteus mirabilis) was “inactive” throughout. In addition, the MIC in the assay on Candida albicans [5] turned out to be 125 µg/mL (≈ 213 µM); in the assay on Aspergillus niger [6] it was 62.5 µg/mL (≈ 106 µM); with Rhodotorula glutinis [7] it was 125 µg/mL (≈ 213 µM).

Take `C[C@@H](c1nc(-c2ccc(C#N)cc2)cs1)[C@](O)(Cn1cncn1)c1ccc(F)cc1F` [RAVUCONAZOLE]: the zone of inhibition at 80 µg/disc came to 20.1 mm in the assay on Rhodotorula glutinis [1], 28.6 mm in the assay with Candida albicans [2] and 20.2 mm in the assay with Aspergillus niger [4]. Also, the “inhibition zone (IZ)” value (in the assay with Escherichia coli; in assay [3]; in the assay on Proteus mirabilis) was “inactive” each time. Also, the MIC in the assay with Candida albicans [5] was determined as 7.81 µg/mL (≈ 17.9 µM); in the assay with Aspergillus niger [6], 31.2 µg/mL (≈ 71.4 µM); with Rhodotorula glutinis [7], 15.6 µg/mL (≈ 35.7 µM).

Regarding `Cc1ccc(-c2nc(C)c(-c3nn(-c4ccccc4)cc3-c3cn(Cc4ccc(Cl)cc4)nn3)s2)cc1`, the zone of inhibition at 80 µg/disc in the assay with Rhodotorula glutinis [1] was found to be 19 mm; in the assay on Escherichia coli, 13.6 mm; with Candida albicans [2], 10 mm; in assay [3] it was 12 mm; in the assay on Aspergillus niger [4], 16 mm. The “inhibition zone (IZ)” value in the assay on Proteus mirabilis was “inactive”. Also, in the assay with Candida albicans [5], the MIC result was “inactive”. Besides, the MIC in the assay on Aspergillus niger [6] stood at 31.2 µg/mL (≈ 59.7 µM); in the assay with Rhodotorula glutinis [7], 62.5 µg/mL (≈ 119 µM). In the assay with Aspergillus niger [8], the inhibition result is “Active”. Also, the Activity in the assay on Aspergillus niger [9] is 0%.

Regarding `Cc1ccc(-c2nc(C)c(-c3nn(-c4ccccc4)cc3-c3cn(Cc4ccccc4)nn3)s2)cc1`, the zone of inhibition at 80 µg/disc in the assay on Rhodotorula glutinis [1] was 18.4 mm; in the assay with Candida albicans [2] it was 15.8 mm; in assay [3], 11.2 mm. For the same compound, the “inhibition zone (IZ)” value with Escherichia coli, in the assay on Aspergillus niger [4] and in the assay on Proteus mirabilis was “inactive” in each case. The results for the MIC with Candida albicans [5], with Aspergillus niger [6] and in the assay with Rhodotorula glutinis [7] were 125 µg/mL (≈ 256 µM), 62.5 µg/mL (≈ 128 µM) and 125 µg/mL (≈ 256 µM), respectively.

As a reminder, the MIC is the smallest concentration in the dilution series that meets the test's criterion for growth inhibition.

The record behind these values is ChEMBL document CHEMBL4396915, “Synthesis of new thiazolyl-pyrazolyl-1,2,3-triazole derivatives as potential antimicrobial agents” (2019).
